Structures are written as SMILES. Read-outs that look alike come from different tables or passages of the source.

What is called EC50 is the concentration at which the effect is half-maximal. The Emax is the maximal effect, on the per cent scale that the assay sets. The term Ki denotes the equilibrium dissociation constant of an inhibitor or competing ligand from its target.

In data set [1] the target is recombinant human CB2 (hCB2) (Homo sapiens, UniProt P34972). Briefly: γ-[35S]GTP functional assay, hCB2. The class given is biochemical. Particulars: for γ-[35S]GTP hCB2 Emax: percentage relative to the efficacy of compound 7.
The target in data set [2] is recombinant human CB1 (hCB1) (Homo sapiens, UniProt P21554). In words: γ-[35S]GTP functional assay, hCB1. In kind it is biochemical.
Another data set concerns the target hCB2 (Homo sapiens, UniProt P34972). Briefly: Radioligand competitive binding assay.
A further data set has as its target hCB1 (Homo sapiens, UniProt P21554). In words: Radioligand competitive binding assay, hCB1.
For data set [3] the following is noted: PBS, pH 7.4, at 2.0 × 10^-4 M.
In the next data set the test system is plasma protein. The conditions noted are these: 1.0E-05 M.
Another data set concerns the target K+ channel hERG (Homo sapiens, UniProt Q12809).
In data set [4] the test system is neuropathic pain in spinal nerve ligation and paclitaxel-induced neuropathy models. Particulars: cited from earlier work.
Data set [5] deals with tactile allodynia in a paclitaxel-induced neuropathic pain model. In words: Tactile allodynia in paclitaxel-induced neuropathic pain model. In kind it is in vivo, rat. Particulars: paclitaxel-treated rats; for Effect on mechanical (tactile) allodynia: intraperitoneal administration. Put shortly: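 Adult male Sprague Dawley rats (120–150 g) were housed three per cage on a 12 h light/dark cycle. Paclitaxel was given at 1.0 mg kg−1 i.p. daily for 4 days (cumulative 4 mg kg−1), with vehicle 10 % Cremophor EL in saline at 1 mL kg−1. Hind-paw mechanical withdrawal was tested daily from day 0 after ≥30 min acclimation on wire mesh. Test compound was given i.p.; n = 5–6 per group.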

Where [6] appears, read: read-out: Ki hCB2, CHO-K1 membranes, 1 nM [3H]7, mean ± SEM.

Sequence of hCB2 (P34972 whole entry): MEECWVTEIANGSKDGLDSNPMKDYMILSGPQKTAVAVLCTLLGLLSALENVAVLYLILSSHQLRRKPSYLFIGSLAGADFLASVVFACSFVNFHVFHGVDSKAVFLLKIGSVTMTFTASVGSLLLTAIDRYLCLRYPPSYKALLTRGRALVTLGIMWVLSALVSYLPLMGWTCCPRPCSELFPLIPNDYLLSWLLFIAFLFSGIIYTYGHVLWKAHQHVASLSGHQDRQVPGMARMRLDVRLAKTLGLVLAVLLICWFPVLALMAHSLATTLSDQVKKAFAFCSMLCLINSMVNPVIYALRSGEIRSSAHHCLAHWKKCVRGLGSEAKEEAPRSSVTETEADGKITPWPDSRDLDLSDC
Sequence of recombinant human CB2 (hCB2) (P34972 whole entry): as above
Sequence of recombinant human CB1 (hCB1) (P21554 whole entry): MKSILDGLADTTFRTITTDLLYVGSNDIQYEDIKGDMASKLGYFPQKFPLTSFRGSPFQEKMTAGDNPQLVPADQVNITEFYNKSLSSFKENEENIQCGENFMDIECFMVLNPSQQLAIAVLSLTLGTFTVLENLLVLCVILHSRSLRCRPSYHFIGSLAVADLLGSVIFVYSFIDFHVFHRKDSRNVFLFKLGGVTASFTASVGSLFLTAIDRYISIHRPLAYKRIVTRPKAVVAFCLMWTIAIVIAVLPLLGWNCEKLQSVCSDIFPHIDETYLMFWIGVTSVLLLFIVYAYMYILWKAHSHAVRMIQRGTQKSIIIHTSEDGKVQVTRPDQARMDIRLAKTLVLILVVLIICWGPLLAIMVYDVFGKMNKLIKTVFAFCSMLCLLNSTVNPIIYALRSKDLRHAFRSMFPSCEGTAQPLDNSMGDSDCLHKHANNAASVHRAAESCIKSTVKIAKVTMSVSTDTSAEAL
Sequence of hCB1 (P21554 whole entry): as above
Sequence of K+ channel hERG (Q12809 whole entry): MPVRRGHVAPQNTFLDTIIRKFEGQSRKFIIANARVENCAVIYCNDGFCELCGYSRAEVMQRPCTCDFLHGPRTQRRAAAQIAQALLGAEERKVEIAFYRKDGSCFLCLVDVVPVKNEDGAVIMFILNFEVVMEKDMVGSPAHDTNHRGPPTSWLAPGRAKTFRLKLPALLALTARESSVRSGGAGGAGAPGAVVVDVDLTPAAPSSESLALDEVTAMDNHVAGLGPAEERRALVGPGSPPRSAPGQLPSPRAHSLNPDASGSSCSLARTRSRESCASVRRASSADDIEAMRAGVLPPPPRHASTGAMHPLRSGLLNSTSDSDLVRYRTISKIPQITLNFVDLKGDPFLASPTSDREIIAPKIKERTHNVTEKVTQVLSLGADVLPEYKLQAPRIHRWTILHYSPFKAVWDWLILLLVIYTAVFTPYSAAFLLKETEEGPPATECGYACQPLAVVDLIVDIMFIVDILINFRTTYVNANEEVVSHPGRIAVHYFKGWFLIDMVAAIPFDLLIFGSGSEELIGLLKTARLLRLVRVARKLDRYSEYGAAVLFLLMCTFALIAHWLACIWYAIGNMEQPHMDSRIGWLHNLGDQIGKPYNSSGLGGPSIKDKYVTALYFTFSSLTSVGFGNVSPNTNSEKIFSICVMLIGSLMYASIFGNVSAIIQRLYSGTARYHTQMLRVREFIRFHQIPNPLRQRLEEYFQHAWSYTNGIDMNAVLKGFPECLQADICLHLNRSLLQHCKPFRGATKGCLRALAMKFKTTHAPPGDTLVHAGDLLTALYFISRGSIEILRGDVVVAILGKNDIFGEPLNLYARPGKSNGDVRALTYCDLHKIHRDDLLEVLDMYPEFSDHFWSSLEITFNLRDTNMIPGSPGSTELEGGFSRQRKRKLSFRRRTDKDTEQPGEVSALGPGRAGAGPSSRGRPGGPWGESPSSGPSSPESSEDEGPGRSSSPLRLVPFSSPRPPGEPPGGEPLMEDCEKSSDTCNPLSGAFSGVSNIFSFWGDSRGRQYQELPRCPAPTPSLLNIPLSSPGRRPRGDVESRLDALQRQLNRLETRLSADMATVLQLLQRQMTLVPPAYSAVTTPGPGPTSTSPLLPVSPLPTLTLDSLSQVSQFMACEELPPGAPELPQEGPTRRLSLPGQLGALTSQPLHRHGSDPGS

For `C[C@]1(Cc2ccccc2)COc2cc(C(=O)N3CCCCC3)ccc21` [Compound 34, (R)-3-benzyl-3-methyl-2,3-dihydrobenzofuran-6-carboxylic acid piperidine amide], the “γ-[35S]GTP hCB2 Emax” value in [1] was determined as 43.3%.

For the molecule `C[C@@]1(Cc2ccccc2)COc2cc(C(=O)N3CCCCC3)ccc21` [Compound 33, (S)-3-Benzyl-3-methyl-2,3-dihydrobenzofuran-6-carboxylic acid piperidine amide], in data set [1], the “γ-[35S]GTP hCB2 Emax” value came out at 86%.

With `CC1(Cc2ccccc2)COc2cc(C(=O)NCC3CCOCC3)ccc21` (stereo not shown) [Compound 24, 3-Benzyl-3-methyl-2,3-dihydrobenzofuran-6-carboxylic acid (tetrahydropyran-4-ylmethyl)amide], the results for the EC50 in data set [2] and in [1] were > 10 µM and 0.659 ± 0.0014 µM, respectively.

For the molecule `CC1(Cc2cccc3ccccc23)COc2cc(C(=O)N3CCCCC3)ccc21` (stereo not shown) [Compound 28, (3-Methyl-3-naphthalen-1-ylmethyl-2,3-dihydrobenzofuran-6-yl)-piperidin-1-ylmethanone], the EC50 in [2] and in [1] was > 10 µM each time.

Regarding `CC1(Cc2ccccc2)COc2ccc(C(=O)NC3CCCCC3)cc21` (stereo not shown) [Compound 14, 3-Benzyl-3-methyl-2,3-dihydrobenzofuran-5-carboxylic acid cyclohexylamide], the EC50 in [2] is > 10 µM.

For the molecule `CC1(Cc2ccccc2)COc2cc(C(=O)N3CCOCC3)ccc21` (stereo not shown) [Compound 22, (3-Benzyl-3-methyl-2,3-dihydrobenzofuran-6-yl)morpholinomethanone], the EC50 was > 10 µM in [2] and 5.583 ± 0.0044 µM in data set [1].

Regarding `CC1(Cc2ccc(Cl)cc2)COc2cc(C(=O)N3CCCCC3)ccc21` (stereo not shown) [Compound 30, [3-(4-Chlorobenzyl)-3-methyl-2,3-dihydrobenzofuran-6-yl]piperidin-1-ylmethanone], the EC50 in data set [2] was 1.363 ± 0.0014 µM; in [1] it was 0.0562 ± 0.0012 µM. Moreover, in [2] (read-out: γ-[35S]GTP hCB1 Emax), the Emax worked out at 86.9%. Further, the affinity at hCB2, expressed as Ki, was 0.123 ± 0.0165 µM.

`CC1(Cc2ccccc2)COc2cc(C(=O)N3CCCCC3)ccc21` (stereo not shown) [Compound 18, 3-Benzyl-3-methyl-2,3-dihydrobenzofuran-6-carboxylic acid piperidine amide]: the “γ-[35S]GTP hCB2 Emax” value in data set [1] was 88.3%. For the same molecule, on hCB1 (read-out: Ki hCB1, mean ± SEM), the inhibition constant (Ki) was > 10 µM. The Ki on hCB2 (setting [6]) amounted to 0.422 ± 0.123 µM. In addition, the Aqueous solubility in data set [3] came to 31.8 ± 1.8 μm μM. Further, in the data set with plasma protein, the “Protein bound (human)” value stood at 82.8 ± 11.1% and the “Protein recovery (human)” value is 95.6 ± 13.6%. In addition, the “Intestinal permeability, assessment” value with TC7 was “compatible with oral administration with no efflux”. For the same molecule, in the data set with TC7 (TC7, pH 6.5/7.4), the “A–B permeability (% recovery)” value came out at 63.5 ± 6.5% and the “B–A permeability (% recovery)” value is 85.5 ± 0.5%. Moreover, in the data set on TC7 (TC7, pH 6.5/7.4, 1.0E-05 M), the “A–B permeability” value is 52.2 ± 1.7 10^−6 cm s^−1 and the “B–A permeability” value was 16.2 ± 0.2 10^−6 cm s^−1. Besides, in the data set with strain TA98 (up to 10 μM), the “Genetic toxicity (Ames test)” value is recorded as “No genetic toxicity”. In addition, in the data set with strain TA98 (with S9), the “Ames test (strain TA98 +S9)” value is <0. For the same molecule, the “Ames test (strain TA98)” value in the data set on strain TA98 (without S9) was <0. Besides, the Cardiac toxicity entry on K+ channel hERG is recorded as “did not show any cardiac toxicity”. The “K+ channel hERG automated patch-clamp (cardiac toxicity)” value on K+ channel hERG (at 1 μM) was “inactive at 1 μm”. Further, the “Effect on locomotor behavior” value in [4] (rats) is “without affecting locomotor behavior”. Moreover, in [4] (spinal nerve ligation and paclitaxel-induced neuropathy models in rats), the “Effect on neuropathic pain” value is “reversed neuropathic pain”.

Take `COc1ccc(CC2(C)COc3cc(C(=O)N4CCCCC4)ccc32)cc1` (stereo not shown) [Compound 31, [3-[(4-Methoxyphenyl)methyl]-3-methyl-2,3-dihydrobenzofuran-6-yl]-(1-piperidyl)methanone]: the results for the EC50 in data set [2] and in [1] were > 10 µM and 0.235 µM, respectively.

Regarding `CC1(Cc2cccc3ccccc23)COc2cc(C(=O)NC3CCCCC3)ccc21` (stereo not shown) [Compound 27, 3-Methyl-3-naphthalen-1-ylmethyl-2,3-dihydrobenzofuran-6-carboxylic acid cyclohexylamide], the EC50 in data set [2] and in data set [1] was > 10 µM throughout.

With `CN(C(=O)c1ccc2c(c1)OCC2(C)Cc1ccccc1)C(C)(C)C` (stereo not shown) [Compound 23, 3-Benzyl-N-tert-butyl-N,3-dimethyl-2,3-dihydrobenzofuran-6-carboxamide], the EC50 worked out at 2.58 ± 0.0015 µM in data set [2] and 0.0953 ± 0.0018 µM in data set [1].

`CC1(Cc2ccccc2)COc2cc(C(=O)NC3CCCCC3)ccc21` (stereo not shown) [Compound 17, 3-Benzyl-3-methyl-2,3-dihydrobenzofuran-6-carboxylic acid cyclohexylamide]: the EC50 in [2] is > 10 µM.

Regarding `CCC/C=C/CC1(C)COc2cc(C(=O)N3CCCCC3)ccc21` (stereo not shown) [Compound 19], the “γ-[35S]GTP hCB1 Emax” value in data set [2] (percentage relative to the efficacy of compound 7) amounted to 60%. Moreover, the “γ-[35S]GTP hCB2 Emax” value in data set [1] was determined as 97.1%. Besides, on hCB2 (setting [6]), the Ki was 0.0836 ± 0.0238 µM. Further, the “%MPE for reversing mechanical allodynia versus vehicle” value in [5] (i.p., 15 mg kg^-1) was “significantly different (P <0.05) from that of the vehicle”. The “Effect on mechanical (tactile) allodynia” value in [5] is “suppressed mechanical allodynia”.

With `CCC/C=C/CC1(C)COc2cc(C(=O)NC3CCCCC3)ccc21` (stereo not shown) [Compound 20, 3-((E)-Hex-2-enyl)-3-methyl-2,3-dihydrobenzofuran-6-carboxylic acid cyclohexylamide], the EC50 in [2] was > 10 µM; in data set [1], 0.839 ± 0.0055 µM. The Ki on hCB1 and on hCB2 was > 1 µM each time.

As to `CN1CCCCC1Cn1cc(C(=O)c2cc([N+](=O)[O-])ccc2I)c2ccccc21` (stereo not shown) [Compound 1, AM1241, reference compound], in data set [5] (i.p., 1, 3 and 5 mg kg^-1), the “Effects on tactile allodynia versus vehicle” value is listed as “not significantly different from the effects induced by the vehicle”. In [5], the “Effect on mechanical (tactile) allodynia” value was “did not affect the paw withdrawal threshold”.

Turning to `CC1(Cc2ccncc2)COc2cc(C(=O)N3CCCCC3)ccc21` (stereo not shown) [Compound 32, [3-Methyl-3-(4-pyridylmethyl)-2,3-dihydrobenzofuran-6-yl]-(1-piperidyl)methanone], the EC50 in data set [2] is > 10 µM; in data set [1], 2.8 µM.

For the molecule `CC1(Cc2ccc3ccccc3c2)COc2cc(C(=O)N3CCCCC3)ccc21` (stereo not shown) [Compound 29, (3-Methyl-3-naphthalen-2-ylmethyl-2,3-dihydrobenzofuran-6-yl)-piperidin-1-ylmethanone], the EC50 was > 10 µM in [2] and 0.875 ± 0.0014 µM in data set [1]. Further, the Ki at hCB1 came out at 0.43 ± 0.039 µM; on hCB2, 0.49 ± 0.045 µM.

Values taken from publication PMC3262993 (Chemmedchem, 2009).
